{"source": "ChEMBL document CHEMBL1137845", "about": "“Discovery of N-propylurea 3-benzylpiperidines as selective CC chemokine receptor-3 (CCR3) antagonists” (Bioorg Med Chem Lett, 2004)", "key": {"[1]": {"biological_target": "T1, C-C chemokine receptor type 3 (Homo sapiens, UniProt P51677)", "T1 sequence (P51677 whole entry)": "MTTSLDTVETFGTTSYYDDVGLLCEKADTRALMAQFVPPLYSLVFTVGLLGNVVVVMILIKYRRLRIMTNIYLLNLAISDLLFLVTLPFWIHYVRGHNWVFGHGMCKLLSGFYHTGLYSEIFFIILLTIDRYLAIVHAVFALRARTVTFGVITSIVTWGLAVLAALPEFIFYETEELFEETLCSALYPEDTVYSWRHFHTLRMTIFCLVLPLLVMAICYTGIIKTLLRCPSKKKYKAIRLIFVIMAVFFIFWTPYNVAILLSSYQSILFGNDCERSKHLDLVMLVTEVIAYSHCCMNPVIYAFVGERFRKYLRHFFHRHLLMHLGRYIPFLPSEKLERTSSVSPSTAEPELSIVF", "experiment": "Inhibitory concentration against C-C chemokine receptor type 3 using human [125I]eotaxin.", "how_it_was_run": "(§1)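 Displacement of 150 pM 125I-labeled human eotaxin from CHO cells (5×10^5 per well), compound 0.0001–1 μM, in RPMI 1640 with 0.5% BSA, 10 mM HEPES, 5 mM MgCl2; filter plates pretreated with 5 μg/mL protamine in PBS pH 7.2. 30 min at room temperature, vacuum filtration, three washes with binding buffer plus 0.5 M NaCl, bound label by liquid scintillation counting.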"}, "[2]": {"biological_target": "5-hydroxytryptamine receptor 2A (Homo sapiens, UniProt P28223)", "sequence (P28223 whole entry)": "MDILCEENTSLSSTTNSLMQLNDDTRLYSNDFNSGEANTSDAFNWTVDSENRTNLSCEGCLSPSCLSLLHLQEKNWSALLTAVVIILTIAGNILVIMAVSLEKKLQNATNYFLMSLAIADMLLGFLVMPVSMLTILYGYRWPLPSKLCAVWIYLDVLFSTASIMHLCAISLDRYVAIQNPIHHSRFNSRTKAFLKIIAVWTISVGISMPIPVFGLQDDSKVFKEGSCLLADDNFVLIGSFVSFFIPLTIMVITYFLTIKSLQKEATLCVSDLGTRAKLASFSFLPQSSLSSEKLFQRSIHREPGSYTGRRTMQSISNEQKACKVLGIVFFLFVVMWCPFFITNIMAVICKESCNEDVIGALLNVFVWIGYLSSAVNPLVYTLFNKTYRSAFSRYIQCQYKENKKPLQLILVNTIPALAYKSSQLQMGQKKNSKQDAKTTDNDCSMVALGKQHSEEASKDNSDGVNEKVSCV", "experiment": "Inhibition of binding to serotonin 5-hydroxytryptamine 2A receptor"}, "[3]": {"biological_target": "T2, C-C chemokine receptor type 3 (Homo sapiens) (UniProt P51677)", "T2 sequence (whole entry)": "T1 sequence (P51677 whole entry)", "experiment": "Inhibitory concentration of compound against C-C chemokine receptor type 3 was determined using human [125I]eotaxin", "conditions": "concentration not given here", "how_it_was_run": "as §1"}, "[4]": {"experiment": "Effective concentration determined in calcium mobilization assay", "type": "functional", "how_it_was_run": "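Calcium flux in 2×10^5 eosinophils preloaded with Fluo-3AM, stimulated with 10 nM eotaxin, compound 0.0001–1 μM, in RPMI 1640 with 0.1% BSA, 20 mM HEPES and 2.5 mM probenecid; fluorescence read on a fluorescent imaging plate reader.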"}, "[5]": {"experiment": "Effect on chemotaxis of eosinophils was determined", "type": "functional"}, "[6]": {"biological_target": "CC chemokine receptor 3 (Homo sapiens)", "experiment": "Binding affinity against CC chemokine receptor 3 was determined using human [125I]-eotaxin"}}, "note": "pEC50, pIC50, pKi: −log10 of the molar value.", "data": [{"smiles": "Cn1nnnc1-c1cc(CO)cc(NC(=O)NCCCN2CCC[C@@H](Cc3ccc(F)cc3)C2)c1", "values": [{"measurement": "pIC50", "setting": "[1]", "value": 9.05}]}, {"smiles": "CC(=O)c1cccc(NC(=O)NCCCN2C[C@@H]3Cc4ccc(F)cc4C[C@H]3C2)c1", "values": [{"measurement": "pIC50", "setting": "[1]", "value": 7.31}]}, {"smiles": "N#Cc1cccc(NC(=O)NCCCN2CCCC(Cc3ccc(F)cc3F)C2)c1", "note": "(stereo unspecified)", "values": [{"measurement": "pIC50", "setting": "[1]", "value": 7.72}, {"measurement": "pKi", "setting": "[2]", "value": 5.63}]}, {"smiles": "CC(=O)c1cccc(NC(=O)NCCCN2CC3CCC2[C@@H](Cc2ccc(F)cc2)C3)c1", "note": "(stereo partly specified)", "values": [{"measurement": "pIC50", "setting": "[1]", "value": 6.77}]}, {"smiles": "N#Cc1cccc(NC(=O)NCCCN2CCCC(Cc3ccc(C(F)(F)F)cc3)C2)c1", "note": "(stereo unspecified)", "values": [{"measurement": "inhibition", "setting": "[3]", "value": 11, "unit": "%"}]}, {"smiles": "N#Cc1cccc(NC(=O)NCCCN2CCC(Cc3ccccc3)CC2)c1", "values": [{"measurement": "pKi", "setting": "[2]", "value": 6.11}]}, {"smiles": "N#Cc1cccc(NC(=O)NCCCN2CCOC(Cc3ccccc3)C2)c1", "note": "(stereo unspecified)", "values": [{"measurement": "inhibition", "setting": "[3]", "value": 36, "unit": "%"}]}, {"smiles": "N#Cc1cccc(NC(=O)NCCCN2CCCC(CCc3ccccc3)C2)c1", "note": "(stereo unspecified)", "values": [{"measurement": "inhibition", "setting": "[3]", "value": 66, "unit": "%"}]}, {"smiles": "CC(=O)c1cccc(NC(=O)NCCCN2C[C@@H]3C[C@@H](c4ccc(F)cc4)[C@@H]3C2)c1", "values": [{"measurement": "inhibition", "setting": "[3]", "value": 68, "unit": "%"}]}, {"smiles": "O=C(NCCCN1CCC[C@@H](Cc2ccc(F)cc2)C1)Nc1cccc(-c2cnco2)c1", "values": [{"measurement": "pIC50", "setting": "[1]", "value": 8.10}]}, {"smiles": "Cn1nnnc1-c1cc(Br)cc(NC(=O)NCCCN2CCC[C@@H](Cc3ccc(F)cc3)C2)c1", "values": [{"measurement": "pIC50", "setting": "[1]", "value": 8.51}, {"measurement": "pEC50", "setting": "[4]", "value": 8.47}, {"measurement": "pEC50", "setting": "[5]", "value": "> 9.00"}]}, {"smiles": "CC(=O)c1cccc(NC(=O)NCCCN2[C@@H]3CC[C@H]2C[C@@H](Cc2ccc(F)cc2)C3)c1", "note": "(stereo in doubt; 22)", "values": [{"measurement": "pIC50", "setting": "[1]", "value": 7.33}]}, {"smiles": "Cn1nnnc1-c1cc(NC(=O)NCCCN2CCC[C@@H](Cc3ccc(F)cc3)C2)cc(C(F)(F)F)c1", "values": [{"measurement": "pIC50", "setting": "[1]", "value": 8.92}]}, {"smiles": "CNC(=O)c1cc(NC(=O)NCCCN2CCC[C@@H](Cc3ccc(F)cc3)C2)cc(-c2nnnn2C)c1", "values": [{"measurement": "pIC50", "setting": "[1]", "value": 9.15}, {"measurement": "pEC50", "setting": "[4]", "value": 9.22}, {"measurement": "pEC50", "setting": "[5]", "value": "> 9.00"}]}, {"smiles": "CC(=O)c1cccc(NC(=O)NCCCN2C[C@H]3Cc4ccc(F)cc4C[C@H]3C2)c1", "values": [{"measurement": "pIC50", "setting": "[1]", "value": 7.25}]}, {"smiles": "CC(=O)c1cccc(NC(=O)NCCCN2CC3CCC2[C@H](Cc2ccc(F)cc2)C3)c1", "note": "(stereo partly specified)", "values": [{"measurement": "pIC50", "setting": "[1]", "value": 6.10}]}, {"smiles": "N#Cc1cccc(NC(=O)NCCCN2CCCC(Cc3cccc(F)c3)C2)c1", "note": "(stereo unspecified)", "values": [{"measurement": "pIC50", "setting": "[1]", "value": 6.61}]}, {"smiles": "O=C(NCCCN1CCC[C@@H](Cc2ccc(F)cc2)C1)Nc1cccc(-c2nnco2)c1", "values": [{"measurement": "pIC50", "setting": "[1]", "value": 8.44}, {"measurement": "pEC50", "setting": "[4]", "value": 7.35}]}, {"smiles": "N#Cc1cccc(NC(=O)NCCCN2CCCC(Cc3ccccc3F)C2)c1", "note": "(stereo unspecified)", "values": [{"measurement": "pIC50", "setting": "[1]", "value": 7.42}, {"measurement": "pKi", "setting": "[2]", "value": 5.65}]}, {"smiles": "N#Cc1cccc(NC(=O)NCCCN2CCC(Cc3ccc(F)cc3)CC2)c1", "values": [{"measurement": "pKi", "setting": "[2]", "value": 6.78}]}, {"smiles": "Cn1nnnc1-c1cc(NC(=O)NCCCN2CCC[C@@H](Cc3ccc(F)cc3)C2)cc(-c2nnnn2C)c1", "values": [{"measurement": "pIC50", "setting": "[1]", "value": 9.15}, {"measurement": "pEC50", "setting": "[4]", "value": 9.12}, {"measurement": "pEC50", "setting": "[5]", "value": 9.40}]}, {"smiles": "N#Cc1cccc(NC(=O)NCCCN2CCCC(Cc3ccccc3)C2)c1", "note": "(stereo unspecified)", "values": [{"measurement": "pIC50", "setting": "[1]", "value": 7.39}, {"measurement": "pKi", "setting": "[2]", "value": 5.53}]}, {"smiles": "N#Cc1cccc(NC(=O)NCCCN2CCCC(Cc3ccc(F)cc3)C2)c1", "note": "(stereo unspecified)", "values": [{"measurement": "pIC50", "setting": "[1]", "value": 7.54}, {"measurement": "pKi", "setting": "[2]", "value": 5.64}]}, {"smiles": "CC(=O)c1cccc(NC(=O)NCCCN2CCC(Cc3ccc(F)cc3)CC2)c1", "values": [{"measurement": "pKi", "setting": "[2]", "value": 6.71}]}, {"smiles": "CC(=O)c1cccc(NC(=O)NCCCN2CCC[C@@H](Cc3ccc(F)cc3)C2)c1", "values": [{"measurement": "pIC50", "setting": "[1]", "value": 8.60}, {"measurement": "pKi", "setting": "[2]", "value": 5.87}, {"measurement": "pEC50", "setting": "[4]", "value": 8.62}, {"measurement": "pEC50", "setting": "[5]", "value": 7.60}]}, {"smiles": "CC(=O)c1cc(NC(=O)NCCCN2CCC[C@@H](Cc3ccc(F)cc3)C2)cc(C(C)=O)c1", "values": [{"measurement": "pIC50", "setting": "[1]", "value": 8.92}, {"measurement": "pEC50", "setting": "[5]", "value": 8.52}]}, {"smiles": "COc1cccc(NC(=O)NCCCN2CCOC(Cc3ccccc3)C2)c1", "note": "(stereo unspecified)", "values": [{"measurement": "inhibition", "setting": "[3]", "value": 14, "unit": "%"}]}, {"smiles": "CC(=O)c1cccc(NC(=O)NCCCN2CCC[C@H](Cc3ccc(F)cc3)C2)c1", "values": [{"measurement": "pIC50", "setting": "[1]", "value": 7.41}]}, {"smiles": "COc1cccc(CC2CCCN(CCCNC(=O)Nc3cccc(C#N)c3)C2)c1", "note": "(stereo unspecified)", "values": [{"measurement": "inhibition", "setting": "[3]", "value": 31, "unit": "%"}]}, {"smiles": "Cn1nnnc1-c1cccc(NC(=O)NCCCN2CCC[C@@H](Cc3ccc(F)cc3)C2)c1", "values": [{"measurement": "pIC50", "setting": "[1]", "value": 9.22}, {"measurement": "pEC50", "setting": "[4]", "value": 8.89}, {"measurement": "pEC50", "setting": "[5]", "value": 8.49}]}, {"smiles": "COc1cccc(NC(=O)NCCCN2CCC(Cc3ccccc3)CC2)c1", "values": [{"measurement": "pKi", "setting": "[2]", "value": 6.21}]}, {"smiles": "COc1cccc(NC(=O)NCCCN2CCC(Cc3ccc(F)cc3)CC2)c1", "values": [{"measurement": "pKi", "setting": "[2]", "value": 6.65}]}, {"smiles": "Cc1cc(NC(=O)NCCCN2CCC[C@@H](Cc3ccc(F)cc3)C2)cc(-c2nnnn2C)c1", "values": [{"measurement": "pIC50", "setting": "[1]", "value": 8.82}, {"measurement": "pEC50", "setting": "[4]", "value": 9.05}, {"measurement": "pEC50", "setting": "[5]", "value": 9.00}]}, {"smiles": "O=C(NCCCN1CCC[C@@H](Cc2ccc(F)cc2)C1)Nc1cccc(-n2ccnc2)c1", "values": [{"measurement": "pIC50", "setting": "[1]", "value": 8.15}]}, {"smiles": "N#Cc1cccc(NC(=O)NCCCN2CCC(Cc3ccc(F)cc3)C2)c1", "note": "(stereo unspecified)", "values": [{"measurement": "pIC50", "setting": "[1]", "value": 7.51}, {"measurement": "pKi", "setting": "[2]", "value": 6.75}]}, {"smiles": "CC(=O)c1cccc(NC(=O)NCCCN2CC3(Cc4ccc(F)cc4)CCC2CC3)c1", "values": [{"measurement": "pIC50", "setting": "[1]", "value": 7.41}]}, {"smiles": "CCn1nnnc1-c1cccc(NC(=O)NCCCN2CCC[C@@H](Cc3ccc(F)cc3)C2)c1", "values": [{"measurement": "pIC50", "setting": "[1]", "value": 8.92}]}, {"smiles": "CC(=O)c1cc(NC(=O)NCCCN2CCC[C@@H](Cc3ccc(F)cc3)C2)cc(-c2nnnn2C)c1", "values": [{"measurement": "pIC50", "setting": "[1]", "value": 8.59}]}, {"smiles": "CC(=O)c1cccc(NC(=O)NCCCN2CCN(C(C)=O)C(Cc3ccc(F)cc3)C2)c1", "note": "(stereo unspecified)", "values": [{"measurement": "inhibition", "setting": "[3]", "value": 0, "unit": "%"}]}, {"smiles": "COc1cccc(NC(=O)NCCCN2CCCC(Cc3ccccc3)C2)c1", "note": "(stereo unspecified)", "values": [{"measurement": "pIC50", "setting": "[1]", "value": 7.26}, {"measurement": "pKi", "setting": "[2]", "value": 6.04}]}, {"smiles": "Cn1nnnc1-c1cc(NC(=O)NCCCN2CCC[C@@H](Cc3ccc(F)cc3)C2)cc(-c2ccccc2)c1", "values": [{"measurement": "pIC50", "setting": "[1]", "value": 8.62}]}, {"smiles": "CC(=O)c1cccc(NC(=O)NCCCN2[C@@H]3CC[C@H]2C[C@@H](Cc2ccc(F)cc2)C3)c1", "note": "(stereo in doubt; 21)", "values": [{"measurement": "pIC50", "setting": "[1]", "value": 8.13}]}, {"smiles": "CC(C)n1nnnc1-c1cccc(NC(=O)NCCCN2CCC[C@@H](Cc3ccc(F)cc3)C2)c1", "values": [{"measurement": "pIC50", "setting": "[1]", "value": 8.51}]}, {"smiles": "COc1cccc(NC(=O)NCCCN2CCCC(CCc3ccccc3)C2)c1", "note": "(stereo unspecified)", "values": [{"measurement": "pIC50", "setting": "[6]", "value": 6.10}, {"measurement": "inhibition", "setting": "[3]", "value": 84, "unit": "%"}]}]}
